Laboratory results published in the M2OR odorant receptor database.

Columns and labels:
Details in all cases: stereoisomer not certain
UniProt Q8VFP5 = target: T1, UniProt Q8VFP5
T1 sequence (whole entry): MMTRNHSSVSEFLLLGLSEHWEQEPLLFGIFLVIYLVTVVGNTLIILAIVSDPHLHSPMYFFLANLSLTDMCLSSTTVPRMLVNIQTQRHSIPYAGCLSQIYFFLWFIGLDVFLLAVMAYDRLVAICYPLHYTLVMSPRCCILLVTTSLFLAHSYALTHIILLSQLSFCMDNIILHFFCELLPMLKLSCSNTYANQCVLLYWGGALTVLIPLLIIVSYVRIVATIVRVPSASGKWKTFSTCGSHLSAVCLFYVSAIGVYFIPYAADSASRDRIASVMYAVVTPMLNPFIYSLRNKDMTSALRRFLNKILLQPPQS
Method in brief: (§1)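 Assay methods differ from source to source, frequently being transient luciferase assays in mammalian cell lines. For each receptor–molecule pair, the label responsive (active) applies when the original authors judged the measured signal statistically different from baseline, and non-responsive (inactive) applies otherwise.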

UniProt Q8VFZ6 = target: T2, UniProt Q8VFZ6
T2 sequence (whole entry): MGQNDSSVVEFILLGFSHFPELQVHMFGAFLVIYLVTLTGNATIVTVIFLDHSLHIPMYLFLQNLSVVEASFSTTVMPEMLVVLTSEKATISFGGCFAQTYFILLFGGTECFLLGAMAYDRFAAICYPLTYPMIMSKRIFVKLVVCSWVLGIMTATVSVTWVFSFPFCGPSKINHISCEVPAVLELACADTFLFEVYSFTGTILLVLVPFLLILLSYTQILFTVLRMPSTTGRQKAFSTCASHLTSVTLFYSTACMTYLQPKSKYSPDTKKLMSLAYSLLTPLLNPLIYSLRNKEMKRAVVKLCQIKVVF
Method in brief: as §1

UniProt Q8VG01 = target: T3, UniProt Q8VG01
T3 sequence (whole entry): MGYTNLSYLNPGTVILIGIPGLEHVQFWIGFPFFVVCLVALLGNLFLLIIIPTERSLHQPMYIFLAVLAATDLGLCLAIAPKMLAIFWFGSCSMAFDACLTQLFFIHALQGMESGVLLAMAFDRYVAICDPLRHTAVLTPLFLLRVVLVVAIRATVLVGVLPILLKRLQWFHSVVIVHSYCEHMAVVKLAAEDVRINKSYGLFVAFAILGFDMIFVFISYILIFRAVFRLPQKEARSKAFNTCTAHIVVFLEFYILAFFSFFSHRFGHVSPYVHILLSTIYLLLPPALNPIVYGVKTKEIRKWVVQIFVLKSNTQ
Method in brief: as §1

UniProt Q8VG22 = target: T4, UniProt Q8VG22
T4 sequence (whole entry): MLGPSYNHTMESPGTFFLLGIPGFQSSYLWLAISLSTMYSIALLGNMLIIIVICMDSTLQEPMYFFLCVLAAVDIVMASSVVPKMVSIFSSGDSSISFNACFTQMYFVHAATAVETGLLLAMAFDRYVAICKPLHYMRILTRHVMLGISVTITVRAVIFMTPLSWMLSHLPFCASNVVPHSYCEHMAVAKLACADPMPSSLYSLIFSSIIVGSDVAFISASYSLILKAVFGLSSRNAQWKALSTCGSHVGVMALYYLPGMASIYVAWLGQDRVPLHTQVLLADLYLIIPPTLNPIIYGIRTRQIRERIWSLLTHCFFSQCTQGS
Method in brief: as §1

UniProt Q8VG27 = target: T5, UniProt Q8VG27
T5 sequence (whole entry): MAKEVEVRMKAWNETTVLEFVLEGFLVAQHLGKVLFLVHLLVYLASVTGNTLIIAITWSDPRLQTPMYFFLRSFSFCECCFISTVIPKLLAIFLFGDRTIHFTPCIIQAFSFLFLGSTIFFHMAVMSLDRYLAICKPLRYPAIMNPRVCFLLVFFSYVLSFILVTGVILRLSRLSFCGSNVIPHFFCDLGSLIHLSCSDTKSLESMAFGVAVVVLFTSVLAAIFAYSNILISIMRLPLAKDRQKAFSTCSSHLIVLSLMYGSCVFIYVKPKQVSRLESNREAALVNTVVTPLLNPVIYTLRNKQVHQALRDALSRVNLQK
Method in brief: as §1

UniProt Q8VG49 = target: T6, UniProt Q8VG49
T6 sequence (whole entry): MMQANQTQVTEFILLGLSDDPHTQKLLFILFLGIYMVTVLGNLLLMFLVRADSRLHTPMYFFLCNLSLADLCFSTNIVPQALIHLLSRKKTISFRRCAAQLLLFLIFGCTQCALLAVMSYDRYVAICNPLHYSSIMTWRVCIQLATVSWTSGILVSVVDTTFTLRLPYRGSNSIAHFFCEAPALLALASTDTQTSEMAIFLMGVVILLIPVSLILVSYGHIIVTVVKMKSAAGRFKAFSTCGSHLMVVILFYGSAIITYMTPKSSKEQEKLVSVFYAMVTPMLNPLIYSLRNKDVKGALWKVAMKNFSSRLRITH
Method in brief: as §1

UniProt Q8VG53 = target: T7, UniProt Q8VG53
T7 sequence (whole entry): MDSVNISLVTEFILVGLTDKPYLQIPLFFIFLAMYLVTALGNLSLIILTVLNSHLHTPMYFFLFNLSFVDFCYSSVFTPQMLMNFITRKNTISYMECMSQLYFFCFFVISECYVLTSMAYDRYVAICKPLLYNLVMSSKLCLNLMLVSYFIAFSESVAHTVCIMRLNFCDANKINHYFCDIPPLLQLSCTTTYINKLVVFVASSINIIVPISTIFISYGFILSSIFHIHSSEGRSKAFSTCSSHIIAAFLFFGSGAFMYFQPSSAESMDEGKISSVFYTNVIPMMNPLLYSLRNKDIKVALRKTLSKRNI
Method in brief: as §1

UniProt Q8VG64 = target: T8, UniProt Q8VG64
T8 sequence (whole entry): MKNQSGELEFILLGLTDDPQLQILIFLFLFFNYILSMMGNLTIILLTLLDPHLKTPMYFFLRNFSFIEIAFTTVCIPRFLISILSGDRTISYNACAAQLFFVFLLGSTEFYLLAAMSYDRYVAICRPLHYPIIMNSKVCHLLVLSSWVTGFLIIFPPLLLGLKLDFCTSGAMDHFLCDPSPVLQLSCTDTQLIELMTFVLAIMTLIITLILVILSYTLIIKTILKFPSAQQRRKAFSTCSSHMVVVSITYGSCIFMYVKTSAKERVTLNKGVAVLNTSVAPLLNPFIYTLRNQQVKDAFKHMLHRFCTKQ
Method in brief: as §1

UniProt Q8VG77 = target: T9, UniProt Q8VG77
T9 sequence (whole entry): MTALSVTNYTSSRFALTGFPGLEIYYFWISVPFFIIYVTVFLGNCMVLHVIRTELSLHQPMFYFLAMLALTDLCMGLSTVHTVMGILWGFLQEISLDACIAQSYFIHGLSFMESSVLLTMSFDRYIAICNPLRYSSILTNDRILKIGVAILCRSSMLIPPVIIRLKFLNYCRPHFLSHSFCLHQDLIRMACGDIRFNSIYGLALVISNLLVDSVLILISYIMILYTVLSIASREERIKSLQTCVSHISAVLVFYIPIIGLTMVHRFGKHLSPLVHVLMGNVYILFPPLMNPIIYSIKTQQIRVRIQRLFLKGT
Method in brief: as §1

UniProt Q8VG96 = target: T10, UniProt Q8VG96
T10 sequence (whole entry): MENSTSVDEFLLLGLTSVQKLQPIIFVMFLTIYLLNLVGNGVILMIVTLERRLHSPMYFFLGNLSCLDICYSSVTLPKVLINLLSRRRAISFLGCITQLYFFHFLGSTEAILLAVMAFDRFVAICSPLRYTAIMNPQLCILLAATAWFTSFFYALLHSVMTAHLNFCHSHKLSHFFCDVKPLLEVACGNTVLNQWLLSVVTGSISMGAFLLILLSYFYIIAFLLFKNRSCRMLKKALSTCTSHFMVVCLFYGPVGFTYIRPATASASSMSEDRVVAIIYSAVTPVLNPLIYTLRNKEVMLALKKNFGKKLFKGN
Method in brief: as §1

UniProt Q8VGB9 = target: T11, UniProt Q8VGB9
T11 sequence (whole entry): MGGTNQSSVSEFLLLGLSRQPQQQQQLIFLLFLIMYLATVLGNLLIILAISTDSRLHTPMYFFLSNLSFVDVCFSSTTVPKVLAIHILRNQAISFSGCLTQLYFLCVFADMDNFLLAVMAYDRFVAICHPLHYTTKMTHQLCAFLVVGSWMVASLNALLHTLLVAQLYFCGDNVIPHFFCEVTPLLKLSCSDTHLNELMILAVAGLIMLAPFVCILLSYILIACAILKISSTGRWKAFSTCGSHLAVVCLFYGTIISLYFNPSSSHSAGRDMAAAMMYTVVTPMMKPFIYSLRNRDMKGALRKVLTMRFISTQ
Method in brief: as §1

UniProt Q8VG26 = target: UniProt Q8VG26
Method in brief: as §1

UniProt Q8VG28 = target: UniProt Q8VG28
Method in brief: as §1

Sequence of UniProt Q8VG28 (Q8VG28 as listed by the source): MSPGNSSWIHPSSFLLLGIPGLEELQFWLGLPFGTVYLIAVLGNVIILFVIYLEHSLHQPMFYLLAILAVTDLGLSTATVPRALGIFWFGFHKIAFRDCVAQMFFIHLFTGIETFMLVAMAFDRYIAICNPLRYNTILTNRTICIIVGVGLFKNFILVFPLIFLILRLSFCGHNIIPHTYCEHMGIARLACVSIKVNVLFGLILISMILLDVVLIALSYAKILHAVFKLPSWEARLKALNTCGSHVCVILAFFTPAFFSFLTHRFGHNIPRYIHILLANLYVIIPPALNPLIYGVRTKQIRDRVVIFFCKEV
Sequence of UniProt Q8VG26 (Q8VG26 as listed by the source): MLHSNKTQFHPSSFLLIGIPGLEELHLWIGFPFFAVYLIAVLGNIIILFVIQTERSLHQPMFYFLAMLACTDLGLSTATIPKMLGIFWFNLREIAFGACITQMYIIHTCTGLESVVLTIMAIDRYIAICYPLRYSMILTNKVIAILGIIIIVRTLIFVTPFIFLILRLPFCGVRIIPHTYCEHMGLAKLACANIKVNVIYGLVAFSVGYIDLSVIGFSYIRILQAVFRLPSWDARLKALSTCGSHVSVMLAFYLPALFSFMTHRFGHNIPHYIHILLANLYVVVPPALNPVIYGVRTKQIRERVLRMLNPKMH

Row | Structure (SMILES) | odorant receptor agonist call (UniProt Q8VFP5) | odorant receptor agonist call (UniProt Q8VFZ6) | odorant receptor agonist call (UniProt Q8VG01) | odorant receptor agonist call (UniProt Q8VG22) | odorant receptor agonist call (UniProt Q8VG27) | odorant receptor agonist call (UniProt Q8VG49) | odorant receptor agonist call (UniProt Q8VG53) | odorant receptor agonist call (UniProt Q8VG64) | odorant receptor agonist call (UniProt Q8VG77) | odorant receptor agonist call (UniProt Q8VG96) | odorant receptor agonist call (UniProt Q8VGB9) | odorant receptor agonist call (UniProt Q8VG26) | odorant receptor agonist call (UniProt Q8VG28)
1 | CC(=O)OCc1ccccc1 | inactive | inactive | inactive | active | inactive | inactive | inactive | inactive | inactive | inactive | inactive |  | 
2 | CCCCCCCC(C)=O | inactive | inactive | inactive | inactive | inactive | inactive | inactive | inactive | inactive | inactive | inactive |  | 
3 | O=C(c1ccccc1)c1ccccc1 | inactive | inactive | inactive | inactive | inactive | inactive | inactive | inactive | inactive | inactive | inactive |  | 
4 | CC(=O)OCC=C(C)C | inactive | inactive | inactive | inactive | inactive | inactive | inactive | inactive | inactive | inactive | inactive |  | 
5 | CCCCCCCCS | inactive | inactive | inactive | inactive | inactive | inactive | inactive | inactive | inactive | inactive | inactive |  | 
6 | CCCCCCCO | inactive | inactive | inactive | active | inactive | inactive | inactive | inactive | inactive | inactive | inactive | inactive | inactive
7 | CC(C)=CCCC(C)=CCO | inactive | active | inactive | inactive | inactive | inactive | inactive | inactive | inactive | inactive | inactive |  | 
8 | CCCCCCC=CC=O | inactive |  | inactive |  | inactive |  | inactive | inactive |  |  | inactive |  | 
9 | O=C([O-])CCCCCCC(=O)[O-].[H+].[H+] | inactive |  | inactive |  | inactive |  | inactive | inactive |  |  | inactive |  | inactive
10 | Cc1ccc(C(C)C)cc1 | inactive |  | inactive |  | inactive |  | inactive | inactive |  |  | inactive |  | 
11 | CC(C)CCN | inactive |  | inactive |  | inactive |  | inactive | inactive |  |  | inactive |  | 
